Experimental data as given in ChEMBL document CHEMBL4350961, “Discovery of Pyrrolo[3,2- d]pyrimidin-4-one Derivatives as a New Class of Potent and Cell-Active Inhibitors of P300/CBP-Associated Factor Bromodomain” (J Med Chem, 2019).
The source made the active and inactive calls.

Experiments:
[1] = molecular target: Testis-specific serine/threonine-protein kinase 3 (Homo sapiens) (UniProt Q96PN8); test: Inhibition of recombinant full-length human TSSK3 at 10 uM using AMARAASAAALARRR as substrate measured after 40 mins in presence of [gamma33P]ATP by scintillation counting method
[2] = molecular target: Dual specificity mitogen-activated protein kinase kinase 1 (Homo sapiens) (UniProt Q02750); test: Inhibition of recombinant full-length human MEK1 at 10 uM using unactive MAPK2 as substrate measured after 40 mins in presence of [gamma33P]ATP by scintillation counting method
Chain of Dual specificity mitogen-activated protein kinase kinase 1 (Homo sapiens) (Q02750 whole entry): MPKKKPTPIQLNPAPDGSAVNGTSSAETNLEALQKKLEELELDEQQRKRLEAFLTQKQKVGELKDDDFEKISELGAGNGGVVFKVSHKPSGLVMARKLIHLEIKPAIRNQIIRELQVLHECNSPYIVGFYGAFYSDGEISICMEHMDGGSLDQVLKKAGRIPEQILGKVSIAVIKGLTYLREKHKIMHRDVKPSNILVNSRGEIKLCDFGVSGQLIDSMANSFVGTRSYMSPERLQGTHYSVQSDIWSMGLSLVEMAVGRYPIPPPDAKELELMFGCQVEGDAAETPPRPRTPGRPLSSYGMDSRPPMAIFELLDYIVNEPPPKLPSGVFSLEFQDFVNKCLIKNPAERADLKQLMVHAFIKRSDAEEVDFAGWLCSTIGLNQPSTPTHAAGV

[3] = molecular target: CDK2/Cyclin A2 (Homo sapiens) (UniProt P24941+P20248); test: Inhibition of recombinant full-length human CDK2/cyclinA at 10 uM using histone H1 as substrate measured after 40 mins in presence of [gamma33P]ATP by scintillation counting method; assay type: protein-complex assay
[4] = molecular target: Phosphatidylinositol 4-phosphate 5-kinase type-1 gamma (Homo sapiens) (UniProt O60331); test: Inhibition of recombinant full-length human PIP5K1gamma at 10 uM using phosphatidylinositol 4-phosphate as substrate measured after 40 mins by HTRF assay
Chain of Phosphatidylinositol 4-phosphate 5-kinase type-1 gamma (Homo sapiens) (O60331 whole entry): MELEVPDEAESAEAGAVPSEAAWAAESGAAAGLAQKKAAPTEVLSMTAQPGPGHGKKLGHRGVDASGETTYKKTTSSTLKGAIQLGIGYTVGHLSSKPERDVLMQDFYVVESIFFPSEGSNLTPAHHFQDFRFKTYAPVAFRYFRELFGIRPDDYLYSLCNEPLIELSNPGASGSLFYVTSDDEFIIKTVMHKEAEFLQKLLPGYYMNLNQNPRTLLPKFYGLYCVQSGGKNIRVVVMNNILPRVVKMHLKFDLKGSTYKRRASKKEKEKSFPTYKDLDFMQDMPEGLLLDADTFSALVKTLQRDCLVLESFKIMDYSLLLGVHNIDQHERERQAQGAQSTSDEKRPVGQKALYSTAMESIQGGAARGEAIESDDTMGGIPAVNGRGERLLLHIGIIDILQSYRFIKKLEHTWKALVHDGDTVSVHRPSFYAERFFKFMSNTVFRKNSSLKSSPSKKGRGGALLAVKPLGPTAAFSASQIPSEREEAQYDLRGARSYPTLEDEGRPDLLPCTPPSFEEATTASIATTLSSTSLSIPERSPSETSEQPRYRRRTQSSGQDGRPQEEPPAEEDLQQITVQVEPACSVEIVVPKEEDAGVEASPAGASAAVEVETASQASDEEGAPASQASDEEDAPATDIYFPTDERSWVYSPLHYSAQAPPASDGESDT

[5] = system: Mast/stem cell growth factor receptor Kit (Homo sapiens), P10721 [V560G]; test: Inhibition of recombinant human c-Kit V560G mutant (544 to end residues) at 10 uM using GGMEDIYFEFMGGKKK as substrate measured after 40 mins in presence of [gamma33P]ATP by scintillation counting method
[6] = molecular target: cGMP-dependent protein kinase 1 (Homo sapiens) (UniProt Q13976); test: Inhibition of recombinant full-length human PKG1alpha at 10 uM using RRRLSFAEPG as substrate measured after 40 mins in presence of [gamma33P]ATP by scintillation counting method
[7] = molecular target: Aurora kinase B (Homo sapiens) (UniProt Q96GD4); test: Inhibition of recombinant full-length human AURKB at 10 uM using AKRRRLSSLRA as substrate measured after 40 mins in presence of [gamma33P]ATP by scintillation counting method
[8] = molecular target: Phosphatidylinositol 5-phosphate 4-kinase type-2 alpha (Homo sapiens) (UniProt P48426); test: Inhibition of recombinant full-length human PIP4K2alpha at 10 uM using phosphatidylinositol 5-phosphate as substrate measured after 40 mins by HTRF assay
Mus musculus = species: Mus musculus; test: Inhibition of recombinant full-length mouse PI3K p110beta/p85alpha R123L mutant at 10 uM using phosphatidylinositol-4, 5-bisphosphate as substrate measured after 40 mins by HTRF assay
[9] = molecular target: Casein kinase I isoform gamma-2 (Homo sapiens) (UniProt P78368); test: Inhibition of recombinant human CK1gamma2 (18 to end residues) at 10 uM using KRRRALS(p)VASLPGL as substrate measured after 40 mins in presence of [gamma33P]ATP by scintillation counting method
Chain of Casein kinase I isoform gamma-2 (Homo sapiens) (P78368 whole entry, looked up, canonical isoform): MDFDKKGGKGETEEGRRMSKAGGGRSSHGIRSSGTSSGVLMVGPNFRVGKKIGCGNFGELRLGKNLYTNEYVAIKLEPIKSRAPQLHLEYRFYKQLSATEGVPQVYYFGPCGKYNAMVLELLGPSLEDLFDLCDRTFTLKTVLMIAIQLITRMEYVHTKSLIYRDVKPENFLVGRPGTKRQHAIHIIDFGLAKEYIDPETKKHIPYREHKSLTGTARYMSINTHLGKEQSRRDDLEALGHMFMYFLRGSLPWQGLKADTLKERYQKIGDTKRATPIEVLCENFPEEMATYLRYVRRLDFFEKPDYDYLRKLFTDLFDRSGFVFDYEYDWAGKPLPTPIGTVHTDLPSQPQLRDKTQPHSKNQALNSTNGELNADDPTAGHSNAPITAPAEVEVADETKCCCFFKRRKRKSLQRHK

Homo sapiens = species: Homo sapiens; test: Inhibition of recombinant full-length human AURKA I31F mutant at 10 uM using LRRASLG as substrate measured after 40 mins in presence of [gamma33P]ATP by scintillation counting method
[10] = molecular target: 5'-AMP-activated protein kinase catalytic subunit alpha-2 (Homo sapiens) (UniProt P54646); test: Inhibition of recombinant full-length human AMPKalpha2 at 10 uM using AMARAASAAALARRR as substrate measured after 40 mins in presence of [gamma33P]ATP by scintillation counting method
[11] = molecular target: LIM domain kinase 2 (Homo sapiens) (UniProt P53671); test: Inhibition of recombinant human LIMK2 at 10 uM by radiometric method
[12] = molecular target: Serine/threonine-protein kinase B-raf (Homo sapiens) (UniProt P15056); test: Inhibition of recombinant human BRAF (416 to end residues) at 10 uM using myelin basic protein as substrate measured after 40 mins in presence of [gamma33P]ATP by scintillation counting method
[13] = molecular target: Serine/threonine-protein kinase 10 (Homo sapiens) (UniProt O94804); test: Inhibition of recombinant human LOK (1 to 348 residues) at 10 uM using RLGRDKYKTLRQIRQ as substrate measured after 40 mins in presence of [gamma33P]ATP by scintillation counting method
[14] = molecular target: Protein kinase C epsilon type (Homo sapiens) (UniProt Q02156); test: Inhibition of recombinant human PKCepsilon (2 to end residues) at 10 uM using ERMRPRKRQGSVRRRV as substrate measured after 40 mins in presence of [gamma33P]ATP by scintillation counting method
[15] = molecular target: Protein-tyrosine kinase 2-beta (Homo sapiens) (UniProt Q14289); test: Inhibition of recombinant full-length human Pyk2 at 10 uM using poly(Glu, Tyr) 4:1 as substrate measured after 40 mins in presence of [gamma33P]ATP by scintillation counting method
[16] = molecular target: Serine/threonine-protein kinase haspin (Homo sapiens) (UniProt Q8TF76); test: Inhibition of recombinant human haspin (471 to end residues) at 10 uM using RARTLSFAEPG as substrate measured after 40 mins in presence of [gamma33P]ATP by scintillation counting method
[17] = molecular target: Mitogen-activated protein kinase kinase kinase 7 (Homo sapiens) (UniProt O43318); test: Inhibition of human TAK1 (1 to 303 residues) using casein as substrate measured after 40 mins in presence of [gamma33P]ATP by scintillation counting method
[18] = system: SNF-related serine/threonine-protein kinase (Homo sapiens), Q9NRH2 [UNDEFINED MUTATION]; test: Inhibition of human SNRK E97G/P116A mutant (65 to 409 residues) using KKLRRTLSFAEPG as substrate measured after 40 mins in presence of [gamma33P]ATP by scintillation counting method
Outline: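 Kinase panel of 422 kinases screened by Eurofins KinaseProfiler at a single test-compound concentration of 10 µM.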

[19] = molecular target: Tau-tubulin kinase 1 (Homo sapiens) (UniProt Q5TCY1); test: Inhibition of human TTBK1 (1 to 479 residues) using Casein as substrate measured after 40 mins in presence of [gamma33P]ATP by scintillation counting method
[20] = molecular target: Serine-protein kinase ATM (Homo sapiens) (UniProt Q13315); test: Inhibition of recombinant full-length human ATM at 10 uM using GST-cMyc-p53 as substrate measured after 40 mins by ELISA
Chain of Serine-protein kinase ATM (Homo sapiens) (Q13315 whole entry): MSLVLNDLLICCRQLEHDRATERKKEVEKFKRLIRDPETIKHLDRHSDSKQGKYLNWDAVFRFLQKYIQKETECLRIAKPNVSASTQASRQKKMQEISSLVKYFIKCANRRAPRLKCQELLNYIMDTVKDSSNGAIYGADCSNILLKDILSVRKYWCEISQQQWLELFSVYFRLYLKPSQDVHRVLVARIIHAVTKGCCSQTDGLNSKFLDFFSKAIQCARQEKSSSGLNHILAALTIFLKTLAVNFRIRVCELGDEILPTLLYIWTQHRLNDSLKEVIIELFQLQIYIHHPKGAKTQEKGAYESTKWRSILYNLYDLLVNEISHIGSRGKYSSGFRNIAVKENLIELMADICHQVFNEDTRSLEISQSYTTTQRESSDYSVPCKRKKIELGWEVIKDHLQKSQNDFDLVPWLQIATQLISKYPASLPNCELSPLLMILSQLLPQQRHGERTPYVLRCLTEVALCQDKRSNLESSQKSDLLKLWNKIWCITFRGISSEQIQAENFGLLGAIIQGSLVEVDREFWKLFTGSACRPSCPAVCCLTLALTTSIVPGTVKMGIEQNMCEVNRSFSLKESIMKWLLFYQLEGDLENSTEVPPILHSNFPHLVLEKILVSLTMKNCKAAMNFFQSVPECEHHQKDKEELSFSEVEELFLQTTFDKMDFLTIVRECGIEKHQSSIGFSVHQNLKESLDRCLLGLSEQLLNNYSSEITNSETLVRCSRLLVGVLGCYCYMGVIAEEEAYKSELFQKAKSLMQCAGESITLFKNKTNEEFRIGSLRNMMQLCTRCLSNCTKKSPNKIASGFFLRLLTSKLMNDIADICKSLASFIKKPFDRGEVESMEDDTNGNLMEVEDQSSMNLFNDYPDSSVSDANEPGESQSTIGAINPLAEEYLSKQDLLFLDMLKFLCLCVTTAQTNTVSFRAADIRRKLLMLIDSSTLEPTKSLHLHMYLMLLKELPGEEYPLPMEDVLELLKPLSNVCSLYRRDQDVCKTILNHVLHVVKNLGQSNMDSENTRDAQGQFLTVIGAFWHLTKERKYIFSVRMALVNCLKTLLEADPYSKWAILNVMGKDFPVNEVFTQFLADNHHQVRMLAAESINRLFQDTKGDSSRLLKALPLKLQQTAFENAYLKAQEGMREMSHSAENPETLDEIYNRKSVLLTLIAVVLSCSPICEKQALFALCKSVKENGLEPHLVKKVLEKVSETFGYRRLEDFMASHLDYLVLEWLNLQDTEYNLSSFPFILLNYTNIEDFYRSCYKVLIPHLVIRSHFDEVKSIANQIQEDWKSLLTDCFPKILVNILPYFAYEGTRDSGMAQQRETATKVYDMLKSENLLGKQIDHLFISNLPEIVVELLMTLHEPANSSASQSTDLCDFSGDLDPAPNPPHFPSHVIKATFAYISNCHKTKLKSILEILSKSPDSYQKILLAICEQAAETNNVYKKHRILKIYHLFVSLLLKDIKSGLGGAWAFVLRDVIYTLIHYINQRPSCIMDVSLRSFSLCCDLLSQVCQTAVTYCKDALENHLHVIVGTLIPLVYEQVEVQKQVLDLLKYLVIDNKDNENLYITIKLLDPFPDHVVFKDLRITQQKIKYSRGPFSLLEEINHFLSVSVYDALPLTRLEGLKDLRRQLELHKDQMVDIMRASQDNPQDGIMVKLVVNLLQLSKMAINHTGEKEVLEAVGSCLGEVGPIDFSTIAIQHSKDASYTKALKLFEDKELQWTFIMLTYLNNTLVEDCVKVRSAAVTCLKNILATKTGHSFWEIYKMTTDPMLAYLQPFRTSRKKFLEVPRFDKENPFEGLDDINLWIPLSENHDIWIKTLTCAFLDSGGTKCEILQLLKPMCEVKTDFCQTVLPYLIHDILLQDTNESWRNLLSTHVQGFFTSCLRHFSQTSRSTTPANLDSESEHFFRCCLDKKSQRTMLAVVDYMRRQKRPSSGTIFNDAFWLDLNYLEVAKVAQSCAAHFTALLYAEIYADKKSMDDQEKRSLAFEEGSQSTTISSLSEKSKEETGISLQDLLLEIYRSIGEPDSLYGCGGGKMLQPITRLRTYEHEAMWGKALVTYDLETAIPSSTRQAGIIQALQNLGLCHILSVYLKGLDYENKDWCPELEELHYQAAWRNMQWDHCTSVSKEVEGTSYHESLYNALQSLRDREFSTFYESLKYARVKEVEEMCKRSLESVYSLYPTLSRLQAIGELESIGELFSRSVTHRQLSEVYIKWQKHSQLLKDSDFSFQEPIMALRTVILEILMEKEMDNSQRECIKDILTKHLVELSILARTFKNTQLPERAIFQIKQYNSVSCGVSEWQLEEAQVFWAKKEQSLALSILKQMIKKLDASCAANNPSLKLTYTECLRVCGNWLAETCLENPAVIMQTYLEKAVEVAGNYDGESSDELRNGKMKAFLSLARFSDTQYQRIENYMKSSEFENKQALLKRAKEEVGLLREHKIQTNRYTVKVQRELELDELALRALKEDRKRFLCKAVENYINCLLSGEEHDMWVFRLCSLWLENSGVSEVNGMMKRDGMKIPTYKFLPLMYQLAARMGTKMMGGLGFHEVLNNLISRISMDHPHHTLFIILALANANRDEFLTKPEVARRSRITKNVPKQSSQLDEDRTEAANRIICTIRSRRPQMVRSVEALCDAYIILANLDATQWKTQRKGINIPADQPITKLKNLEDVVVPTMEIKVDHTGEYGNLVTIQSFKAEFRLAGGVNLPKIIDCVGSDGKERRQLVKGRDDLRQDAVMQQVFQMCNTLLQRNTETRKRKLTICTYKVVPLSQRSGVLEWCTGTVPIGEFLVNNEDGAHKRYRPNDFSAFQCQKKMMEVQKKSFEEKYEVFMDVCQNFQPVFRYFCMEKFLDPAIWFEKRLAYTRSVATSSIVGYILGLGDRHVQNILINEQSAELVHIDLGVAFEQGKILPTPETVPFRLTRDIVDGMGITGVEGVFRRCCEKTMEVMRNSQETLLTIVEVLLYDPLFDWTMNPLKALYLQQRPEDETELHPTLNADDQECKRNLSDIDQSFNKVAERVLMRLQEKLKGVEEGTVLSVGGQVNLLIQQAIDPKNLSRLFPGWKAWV

[21] = molecular target: Rhodopsin kinase GRK7 (Homo sapiens) (UniProt Q8WTQ7); test: Inhibition of recombinant full-length human GRK7 at 10 uM using casein as substrate measured after 40 mins in presence of [gamma33P]ATP by scintillation counting method
Chain of Rhodopsin kinase GRK7 (Homo sapiens) (Q8WTQ7 whole entry): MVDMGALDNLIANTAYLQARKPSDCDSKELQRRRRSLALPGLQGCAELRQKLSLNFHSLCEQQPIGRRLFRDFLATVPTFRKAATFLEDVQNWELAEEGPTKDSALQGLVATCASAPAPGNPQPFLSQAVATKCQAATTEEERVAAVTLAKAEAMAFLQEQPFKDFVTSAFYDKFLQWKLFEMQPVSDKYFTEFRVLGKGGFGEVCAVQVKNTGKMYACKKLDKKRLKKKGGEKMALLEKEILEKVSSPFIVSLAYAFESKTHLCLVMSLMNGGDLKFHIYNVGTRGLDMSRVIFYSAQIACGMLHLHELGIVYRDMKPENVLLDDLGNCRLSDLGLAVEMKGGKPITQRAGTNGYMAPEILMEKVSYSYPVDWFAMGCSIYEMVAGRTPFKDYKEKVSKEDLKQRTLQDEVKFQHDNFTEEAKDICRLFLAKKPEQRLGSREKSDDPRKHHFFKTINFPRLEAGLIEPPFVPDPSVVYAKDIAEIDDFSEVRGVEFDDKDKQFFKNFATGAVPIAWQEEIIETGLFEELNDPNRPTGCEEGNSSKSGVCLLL

[22] = molecular target: Tyrosine-protein kinase Lyn (Homo sapiens) (UniProt P07948); test: Inhibition of recombinant full-length human Lyn at 10 uM using poly(Glu, Tyr) 4:1 as substrate measured after 40 mins in presence of [gamma33P]ATP by scintillation counting method
[23] = molecular target: Serine/threonine-protein kinase mTOR (Homo sapiens) (UniProt P42345); test: Inhibition of recombinant full-length human mTOR at 10 uM measured after 40 mins in presence of [gamma33P]ATP by scintillation counting method

Measured: inhibition

CN1C[C@H](Nc2nc3cc[nH]c3c(=O)n2C)C[C@H](c2ccc3c(c2)OCCO3)C1
inactive: [1] | [2] | [3] | [4] | [5] | [6] | [7] | [8] | Mus musculus | [9] | Homo sapiens | [10] | [11] | [12] | [13] | [14] | [15] | [16] | [17] | [18] | [19] | [20] | [21] | [22] | [23]
